A short description of data set [1]: (§1) Partition coefficient (logP). Format: physicochemical. Particulars: octanol/water. An outline of the steps:
(§2)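 Partition between octanol and pH 7.4 Tris buffer, reported as log P.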

Data set [2] can be described thus: as §1. Format: physicochemical. The note with it: octanol/water. An outline of the steps: as §2
The source holds these as a separate data set.

The species entered for data set [3] is Mus musculus. Nature of the data set: Tissue biodistribution of the syn isomer in the B16 murine melanoma tumor in mice at 3 hours. The class given is ADME, organism-based. Particulars: in vivo. A digest of the protocol:
(§3)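 Male C57BL/6 J1 co mice given 5 × 10^5 viable B16 melanoma cells subcutaneously; tumors palpable after 10 days. 0.74 MBq 99mTc-labeled complex injected iv via tail vein. n = 3 per time point; sacrifice by exsanguination at 5 min, 15 min, 1, 3, 6 and 24 h. Tissues weighed and γ-counted; results as % injected dose/gram of tissue.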

A short description of data set [4]: Tumor / liver ratio observed after 6 hours of injection. The class given is ADME.
For data set [5], the species on record is Mus musculus. Nature of the data set: Tissue biodistribution of the syn isomer in the B16 murine melanoma tumor in mice at 24 hours. Format: ADME, organism-based. The note with it: in vivo. A digest of the protocol: as §3
A short description of data set [6]: Tumor / liver ratio observed after 24 hours of injection. Format: ADME, tissue-based.
The species entered for data set [7] is Mus musculus. The experiment in a line: Tissue biodistribution of the syn isomer in the B16 murine melanoma tumor in mice at 6 hours. The class given is ADME, organism-based. Particulars: in vivo. A digest of the protocol: as §3
The nature of data set [8]: Tumor / liver ratio observed after 3 hours of injection. Format: ADME, tissue-based.
Data set [9] is filed under the species Mus musculus. The experiment in a line: Tissue biodistribution of the syn isomer in the B16 murine melanoma tumor in mice at 1 hour. The class given is ADME, organism-based. The note with it: in vivo. A digest of the protocol: as §3
A short description of data set [10]: Tumor / liver ratio observed after 1 hour of injection. The class given is ADME, tissue-based.

In general, logP refers to a log measure of how a compound divides between an organic and an aqueous phase. Higher therefore signals a more lipophilic compound. For the compound `CCN(CC)CCNC(=O)c1ccc(COCC(CNCC(C)(C)S)NCC(C)(C)S)cc1` (stereo not drawn), the logP in data set [1] was -0.45; in data set [2], -0.3.

As for “(TcN-BAT)nitridotechnetium complex of bis(aminoethanethiol)”, the ID/g in the data set listed under Mus musculus [3] was 0.2%; in the data set listed under Mus musculus [5], 0.04%; in the data set listed under Mus musculus [7], 0.11%; in the data set listed under Mus musculus [9], 0.75%. The Tumor/liver ratio in [4] came to 0.1; in data set [6] it was 0.06; in data set [8], 0.1; in data set [10], 0.18.

In the case of `CCN(CC)CCNC(=O)c1ccc([125I])cc1`, the ID/g turned out to be 3.85% in the data set listed under Mus musculus [3], 0.79% in the data set listed under Mus musculus [5], 3.53% in the data set filed under Mus musculus [7] and 6.75% in the data set filed under Mus musculus [9]. Further, the Tumor/liver ratio in [4] worked out at 3.71; in data set [6], 4.94; in data set [8] it was 1.05; in data set [10] it was 1.12.

For the origin of these results see ChEMBL document CHEMBL1133660, “A potential melanoma tracer: synthesis, radiolabeling, and biodistribution in mice of a new nitridotechnetium bis(aminothiol) derivative pharmacomodulated by a N-(diethylaminoethyl)benzamide” (J Med Chem, 2000).
